Results of several laboratories.
Compare with care: the assays were run in different laboratories.
Target: Serine/threonine-protein kinase PAK 6 (PAK6, Homo sapiens, UniProt Q9NQU5)

SMILES | test | conditions | measurement | value
O=c1[nH]c2ccccc2n1C1CCN(Cc2ccc(-c3[nH]c4cc5ncnc5cc4nc3-c3ccccc3)cc2)CC1 | cell-free assay | 0.5 µM | remaining signal | 109%
COc1cc(Nc2ncc(F)c(Nc3ccc4c(n3)NC(=O)C(C)(C)O4)n2)cc(OC)c1OC | binding, competition with immobilised ligand | 10 µM | inhibition | 96%
COc1ncccc1-c1cnn2ccc(N3CCN(C(=O)OC(C)C)CC3)nc12 | binding, competition with immobilised ligand | 1 µM | remaining binding | 97%
Cc1nn(C)cc1-c1nc2c(N3CCN(Cc4ccc(Cl)cc4)CC3)c(Cl)cnc2[nH]1 | binding, competition with immobilised ligand | 1 µM | remaining binding | 100%
Cn1cc(-c2cccc(N3CCc4c(sc5c4CC(C)(C)C5)C3=O)c2CO)cc(Nc2ccncn2)c1=O | enzyme activity, inhibitor | 1 µM | inhibition | -7%
Cn1cncc1[C@](O)(COc1ccc(C#N)cc1-c1ccc(OC(F)(F)F)cc1)c1ccc(C#N)cc1 | cell-free assay, competition with immobilised ligand | 1 µM | remaining binding | 98%
Cn1cc(-c2cc(F)cc(N3CCn4c(cc5c4CCCC5)C3=O)c2CO)cc(Nc2ccc(N3CCN(C4COC4)CC3)cn2)c1=O | enzyme activity, inhibitor | 0.1 µM | inhibition | 22%
Nc1ncc(-c2nc(N3CCOCC3)nc(N3CCOCC3)n2)c(C(F)F)n1 | binding, competition with immobilised ligand | 10 µM | remaining binding | 79%
